Measurements published in ChEMBL document CHEMBL1145471, “Small molecule regulators of autophagy identified by an image-based high-throughput screen” (Proc Natl Acad Sci U S A, 2007).

What was measured:
Format in all cases: functional
H4 [1] = test: Increase in long-lived protein degradation in human H4 cells after 24 hrs relative to control; design: concentration or dose not given beside the values
H4 [2] = test: Increase in light chain 3-GFP+ autophagosome vesicle intensity per cell in human H4 cells at 5.8 uM after 24 hrs by high throughput fluorescence microscopy relative to control
How it was run: (§1)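 H4 cells stably expressing LC3-GFP were grown in DMEM with 10% FBS and 2 mM L-glutamine at 37°C, 5% CO2. They were exposed to each compound for 24 h, with DMSO as negative and rapamycin as positive control. Cells were then fixed in 4% paraformaldehyde and stained with 3 μg/ml DAPI. High-throughput fluorescence imaging scored LC3-GFP spot number, size and intensity, expressed relative to DMSO. Mean ± SD of triplicates; experiments repeated three times.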

H4 [3] = test: Effect on FYVE-RFP+ vesicle intensity per cell in human H4 cells after 8 hrs relative to control; design: concentration or dose not given beside the values
How it was run: (§2)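 H4 cells stably expressing FYVE-RFP (H4-FYVE), grown in DMEM with 10% FBS, penicillin/streptomycin and 2 mM L-glutamine at 37°C, 5% CO2, seeded in 96-well plates and exposed to compound. Fixed in 4% paraformaldehyde, nuclei stained with 3 μg/ml DAPI, FYVE-RFP+ vesicles quantified by high-throughput fluorescence microscopy against DMSO control. Triplicate wells, mean ± SD.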

H4 [4] = test: Induction of light chain 3-GFP level in human H4 cells at 5.8 uM after 24 hrs by high throughput fluorescence microscopy relative to control
How it was run: (§3)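 H4 cells stably expressing LC3-GFP, grown in DMEM with 10% FBS, penicillin/streptomycin and 2 mM L-glutamine at 37°C, 5% CO2. Cells were seeded in 96-well plates and exposed to library compounds at 3–12 μM for 24 h, then fixed in 4% paraformaldehyde and stained with 3 μg/ml DAPI. LC3-GFP spot number, size and intensity were measured by high-throughput fluorescence microscopy and expressed relative to DMSO. Triplicates, mean ± SD.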

H4 [5] = test: Increase in long-lived protein degradation in human H4 cells after 4 hrs relative to control; design: concentration or dose not given beside the values
H4 [6] = test: Effect on FYVE-RFP+ vesicle intensity per cell in human H4 cells after 4 hrs relative to control; design: concentration or dose not given beside the values; how it was run: as §2
H4 [7] = test: Increase in light chain 3-GFP+ autophagosome vesicle area per cell in human H4 cells at 5.8 uM after 24 hrs by high throughput fluorescence microscopy relative to control
How it was run: (§4)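 H4 cells stably expressing LC3-GFP, seeded in 96-well plates and exposed to compound for 24 h; screening concentrations were 3–12 μM, with rapamycin 0.22 μM and bafilomycin A1 0.40 μM. Cells fixed in 4% paraformaldehyde and stained with 3 μg/ml DAPI. Number, size and intensity of LC3-GFP spots measured by high-throughput fluorescence microscopy and expressed as percent of DMSO-treated wells. Rapamycin was the positive control. Triplicate wells, mean ± SD; experiments repeated three times.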

H4 [8] = test: Increase in long-lived protein degradation in human H4 cells after 2 hrs relative to control; design: concentration or dose not given beside the values
H4 [9] = test: Effect on FYVE-RFP+ vesicle intensity per cell in human H4 cells after 2 hrs relative to control; design: concentration or dose not given beside the values; how it was run: as §2
H4 [10] = test: Increase in light chain 3-GFP+ autophagosome vesicle number per cell in human H4 cells at 5.8 uM after 24 hrs by high throughput fluorescence microscopy relative to control; how it was run: as §1
H4 [11] = test: Increase in long-lived protein degradation in human H4 cells after 1 hr relative to control; design: concentration or dose not given beside the values
H4 [12] = test: Decrease in FYVE-RFP+ vesicle intensity per cell in human H4 cells after 2 hrs relative to control; design: concentration or dose not given beside the values; how it was run: as §2
H4 [13] = test: Decrease in FYVE-RFP+ vesicle intensity per cell in human H4 cells after 8 hrs relative to control; design: concentration or dose not given beside the values; how it was run: as §2
H4 [14] = test: Increase in light chain 3-GFP+ autophagosome vesicle intensity per cell in human H4 cells at 9.0 uM after 24 hrs by high throughput fluorescence microscopy relative to control; how it was run: as §1
H4 [15] = test: Increase in light chain 3-GFP+ autophagosome vesicle area per cell in human H4 cells at 9.0 uM after 24 hrs by high throughput fluorescence microscopy relative to control; how it was run: as §4
H4 [16] = test: Increase in light chain 3-GFP+ autophagosome vesicle number per cell in human H4 cells at 9.0 uM after 24 hrs by high throughput fluorescence microscopy relative to control; how it was run: as §3
H4 [17] = test: Decrease in FYVE-RFP+ vesicle intensity per cell in human H4 cells after 4 hrs relative to control; design: concentration or dose not given beside the values; how it was run: as §2
H4 [18] = test: Induction of light chain 3-GFP level in human H4 cells at 9.0 uM after 24 hrs by high throughput fluorescence microscopy relative to control; how it was run: as §3
H4 [19] = test: Increase in light chain 3-GFP+ autophagosome vesicle area per cell in human H4 cells at 5.1 uM after 24 hrs by high throughput fluorescence microscopy relative to control; how it was run: as §4
H4 [20] = test: Increase in light chain 3-GFP+ autophagosome vesicle number per cell in human H4 cells at 5.1 uM after 24 hrs by high throughput fluorescence microscopy relative to control; how it was run: as §1
H4 [21] = test: Induction of light chain 3-GFP level in human H4 cells at 5.1 uM after 24 hrs by high throughput fluorescence microscopy relative to control; how it was run: as §3
H4 [22] = test: Increase in light chain 3-GFP+ autophagosome vesicle intensity per cell in human H4 cells at 5.1 uM after 24 hrs by high throughput fluorescence microscopy relative to control; how it was run: as §1
H4 [23] = test: Increase in light chain 3-GFP+ autophagosome vesicle area per cell in human H4 cells at 13.2 uM after 24 hrs by high throughput fluorescence microscopy relative to control
How it was run: (§5)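 H4 cells stably expressing LC3-GFP, seeded in 96-well plates and exposed to compound for 24 h; fixed in 4% paraformaldehyde, nuclei stained with 3 μg/ml DAPI. Automated fluorescence microscopy scored number, size and intensity of LC3-GFP spots; values expressed relative to DMSO-treated wells, rapamycin positive control. Triplicate wells, mean ± SD; experiments repeated three times.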

H4 [24] = test: Increase in light chain 3-GFP+ autophagosome vesicle number per cell in human H4 cells at 13.2 uM after 24 hrs by high throughput fluorescence microscopy relative to control; how it was run: as §5
H4 [25] = test: Increase in light chain 3-GFP+ autophagosome vesicle intensity per cell in human H4 cells at 13.2 uM after 24 hrs by high throughput fluorescence microscopy relative to control; how it was run: as §5
H4 [26] = test: Induction of light chain 3-GFP level in human H4 cells at 13.2 uM after 24 hrs by high throughput fluorescence microscopy relative to control
How it was run: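 H4 cells stably expressing LC3-GFP, kept in DMEM/10% FBS at 37°C, 5% CO2, were seeded in 96-well plates and exposed to compound for 24 h. Cells were then fixed in 4% paraformaldehyde and stained with 3 μg/ml DAPI. Automated fluorescence microscopy scored the number, size and intensity of LC3-GFP spots. Values are percent of DMSO wells, in triplicate, mean ± SD. Rapamycin served as positive control.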

SMILES | Activity (H4 [1]) | Activity (H4 [3]) | Activity (H4 [5]) | Activity (H4 [6]) | Activity (H4 [8]) | Activity (H4 [9]) | Activity (H4 [11]) | Activity (H4 [12]) | Activity (H4 [13]) | Activity (H4 [17]) | also measured
CCN(CC)CCCCCCCCOC(=O)c1cc(OC)c(OC)c(OC)c1 | 95.47% | 78.64% | 109.05% | 74.72% | 124.85% | 89.59% | 106.69% |  |  |  | Activity (H4 [2]): 229.5%; Activity (H4 [4]): 145.22%; Activity (H4 [7]): 201.59%; Activity (H4 [10]): 170.87%
O=C(Nc1ccccc1)c1cc([N+](=O)[O-])ccc1Cl | 89.29% |  | 93.22% |  | 87.58% |  | 106.33% | 40.32% | 29.9% | 44.5% | Activity (H4 [14]): 166.91%; Activity (H4 [15]): 137.98%; Activity (H4 [16]): 128.11%; Activity (H4 [18]): 105.38%
CC[C@H](C)[C@H](NS(=O)(=O)c1cccc2ccccc12)C(=O)N[C@H](C=O)Cc1c[nH]c2ccccc12 | 9.4% | 62.34% | 117.24% | 64.1% | 136.94% | 89.37% | 134.83% |  |  |  | Activity (H4 [19]): 172.38%; Activity (H4 [20]): 151.1%; Activity (H4 [21]): 124.74%; Activity (H4 [22]): 199.27%
O[C@H]1[C@H](O)[C@@H](O)CN2CC[C@H](O)[C@H]12 [CASTANOSPERMINE] | 85.6% |  | 88.75% |  | 84.26% |  | 83.53% | 37.35% | 36.45% | 40.02% | Activity (H4 [23]): 174.29%; Activity (H4 [24]): 156.81%; Activity (H4 [25]): 171.2%; Activity (H4 [26]): 157.35%
